Source: PubChem BioAssay
SENP6 inh: blocks the human protease SENP6; Q9GZR1; Recombinant SENP6 catalytic domain, aminoluciferin luminescence; inhibition, % at 10 µM; hit rate 1.8% among 330,000;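 active = inhibition above about 50% at the single tested dose, limit read from the data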;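 note: plate controls were DMSO wells with enzyme for no effect and DMSO wells lacking enzyme for full effect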
SENP8 block-1: SENP8 protease inhibition. Q96LD8. purified SENP8, Z-RLRGG-aminoluciferin cleavage, luminescence. inhibition, % at 10 µM. hit rate 1.2% among 330,000; in the data active = inhibition above about 50%
Apaf-1 inh: human Apaf-1 inhibition | hit rate 0.71% among 330,000 | reconstituted apoptosome caspase-3 activity, DEVD-Rh110 fluorescence | inhibition, % at 20 µM | AID 489030; active = inhibition of at least 40% at 20 µM;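 note: plate controls were DMSO wells for no effect and DEVD-CHO caspase inhibitor wells for full effect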
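Material: biochemical Apaf-1 apoptosome reconstitution. Medium: Hepes buffer, pH 7.5. Also added: cytochrome c activation, bis-DEVD rhodamine 110 substrate. Timing: 30 min compound preincubation, 50 min activation, room temperature. Measured by: rhodamine 110 fluorescence at Ex 480/Em 540 nm.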
SENP8 block-2: blocks human SENP8 cleavage of Nedd8 substrate | Q96LD8 | recombinant SENP8, Nedd8 substrate fluorescence | hit rate 0.64% among 360,000 | inhibition, % at 20 µM; in the data active = inhibition mostly above about 40%, no sharp cut-off; inactive = mostly below about 27%
SENP7 inh: SENP7 protease inhibition; Q9BQF6; recombinant SENP7, Z-RLRGG-aminoluciferin luminescence, 40 min; inhibition, % at 5 µM; hit rate 1.5% among 330,000;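 active = inhibition above about 50% at the single test dose, limit read from the data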;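 note: plate controls were DMSO with enzyme for no effect and no enzyme buffer wells for full effect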
Target sequence (Q9BQF6 706-1050 limits assumed): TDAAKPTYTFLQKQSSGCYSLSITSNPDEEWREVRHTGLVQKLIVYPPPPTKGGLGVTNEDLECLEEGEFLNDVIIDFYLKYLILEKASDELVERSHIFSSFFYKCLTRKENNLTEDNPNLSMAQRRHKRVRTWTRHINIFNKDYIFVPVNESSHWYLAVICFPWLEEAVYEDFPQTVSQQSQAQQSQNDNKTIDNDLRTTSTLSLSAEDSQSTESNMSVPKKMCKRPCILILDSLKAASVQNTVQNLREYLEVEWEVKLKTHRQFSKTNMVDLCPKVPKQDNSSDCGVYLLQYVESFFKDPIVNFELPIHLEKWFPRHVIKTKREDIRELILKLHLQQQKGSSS
UBC13 inh: inhibitors of human UBC13 polyubiquitin chain formation | TR-FRET | hit rate 0.47% among 330,000 | inhibition, % at 20 µM; in the data active = inhibition above about 45%, passing the limit was not always enough
Target sequence (P61088 whole entry, looked up): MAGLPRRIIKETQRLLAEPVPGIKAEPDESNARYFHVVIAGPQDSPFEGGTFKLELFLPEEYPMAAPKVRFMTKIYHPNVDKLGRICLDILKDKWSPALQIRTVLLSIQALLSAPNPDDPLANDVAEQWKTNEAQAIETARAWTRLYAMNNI
SENP8 confirm: human SENP8 inhibition, confirmed; shares compounds with SENP7 inh; Recombinant SENP8, Z-RLRGG-aminoluciferin luminescence, 60 min; inhibition, % at 12.5 µM; hit rate 40% among 6,200;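 active = mean inhibition across replicates above about 50%, limit read from the data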
SENP6 conf: human SENP6 inhibition, confirmed; shares compounds with SENP7 inh; hit rate 58% among 6,200; recombinant SENP6, Z-RLRGG-aminoluciferin luminescence; inhibition, % at 12.5 µM; AID 488915
SENP7 conf: confirmation of human SENP7 protease inhibitors; shares compounds with SENP7 inh; recombinant SENP7, Z-RLRGG-aminoluciferin luminescence, 40 min; inhibition, % at 12.5 µM; hit rate 69% among 6,200
Casp3 SENP sel: caspase-3 inhibition (SENP selectivity assay) | AID 488918 | purified caspase-3, Z-DEVD-aminoluciferin luminescence, 60 min | shares compounds with SENP7 inh | inhibition, % at 12.5 µM | hit rate 60% among 6,200;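 active = mean inhibition above about 50%, limit read from the data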;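 note: plate controls were enzyme with DMSO for no effect and wells without caspase-3 for full effect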
Luc interf: interferes with luciferase luminescence in SENP counter-screen; Pre-incubated SENP8/Z-RLRGG-aminoluciferin, luciferase luminescence interference; shares compounds with SENP7 inh; hit rate 39% among 6,200; inhibition, % at 12.5 µM; AID 488919;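 active = mean inhibition above about 50% when retested at one dose, limit read from the data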;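 note: plate controls were DMSO wells with completed reaction for no effect and substrate without enzyme for full effect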
* marks the source's active call; other numbers are inactive results. Shown are actives, neighbours in structure and some others; about 3% of the full set was active somewhere.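 Rule for the calls, unless noted: active = mean inhibition above about 50% in the one-dose retest (limit read from the data); inactive = the rest.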

How did O=C(O)c1cccc(Nc2ncnc3ccccc23)c1 do in these assays?
SENP6 inh: 67.8*; SENP8 block-1: 58.6*; Apaf-1 inh: -8.2; SENP8 block-2: -5.9; SENP7 inh: -3.3; UBC13 inh: -4.3; SENP8 confirm: 70.2*; SENP6 conf: 63.6*; SENP7 conf: 84.9*; Casp3 SENP sel: 35.5; Luc interf: 68.1*

Results for O=C(NCc1ccco1)c1cc([N+](=O)[O-])ccc1N1CCOCC1 ?
SENP6 inh: 94.6*; SENP8 block-1: -0.6; Apaf-1 inh: 6.5; SENP8 block-2: 18.1; SENP7 inh: -11.8; UBC13 inh: -6.7; SENP8 confirm: -6.1; SENP6 conf: -5.4; SENP7 conf: -4.9; Casp3 SENP sel: -5.4; Luc interf: -5.0

Results for O=C(Nc1cccc(-c2ccc(N3CCCCC3)nn2)c1)c1ccc(Br)o1 ?
SENP6 inh: 88.6*; SENP8 block-1: 76.1*; Apaf-1 inh: 30.6; SENP8 block-2: -41.8; SENP7 inh: 82.8*; UBC13 inh: -4.4; SENP8 confirm: 72.8*; SENP6 conf: 78.7*; SENP7 conf: 93.9*; Casp3 SENP sel: 81.6*; Luc interf: 60.1*

What do the screens show for `O=C(Nc1sc2c(c1C(=O)O)CCC2)c1cccc(Cl)c1`?
SENP6 inh: 97.0*; SENP8 block-1: 95.1*; Apaf-1 inh: 0.4; SENP8 block-2: -11.2; SENP7 inh: 68.1*; UBC13 inh: 0.4; SENP8 confirm: 96.2*; SENP6 conf: 98.6*; SENP7 conf: 102.4*; Casp3 SENP sel: 94.8*; Luc interf: 97.5*

Results for Cc1cc(C(=O)O)ccc1N/C=C1\CCCC(C)C1=O (centres undefined) ?
SENP6 inh: 79.5*; SENP8 block-1: 76.5*; Apaf-1 inh: 2.2; SENP8 block-2: -43.5; SENP7 inh: 27.0; UBC13 inh: -8.4; SENP8 confirm: 9.3; SENP6 conf: 88.9*; SENP7 conf: 98.6*; Casp3 SENP sel: 62.3*; Luc interf: 88.0*

How did Cc1cc(O)cc2c1C(=O)/C(=C/c1ccco1)O2 do in these assays?
SENP6 inh: 66.7*; SENP8 block-1: 63.5*; Apaf-1 inh: 6.2; SENP8 block-2: -71.2; SENP7 inh: 1.5; UBC13 inh: -7.5; SENP8 confirm: 85.3*; SENP6 conf: 86.6*; SENP7 conf: 98.5*; Casp3 SENP sel: 89.5*; Luc interf: 89.1*

Results for CCCCCCCCN1C(=O)[C@H](CC(=O)N2CCCC2)C[C@@]2(C(=O)OC)CC(C)(C)CC=C12 ?
SENP8 block-2: 20.7

What do the screens show for `CSc1nc2ncncc2[nH]1`?
SENP8 block-2: 10.9

How did Nc1ncnc2c1ncn2[C@@H]1O[C@H](C(=O)N(CCC2=CCCCC2)CC2CC2)[C@@H](O)[C@H]1O do in these assays?
SENP8 block-2: 14.4

How did CCCS(=O)(=O)NC(=O)C1(C)CCN(C(=O)c2ccc3ccccc3c2)C1 (centres undefined) do in these assays?
SENP8 block-2: 21.0

Results for CN(C)c1cccc(C(=O)Nc2nc3ccccc3[nH]2)c1 ?
SENP6 inh: 32.7; SENP8 block-1: 37.1; Apaf-1 inh: 5.5; SENP8 block-2: -193.4; SENP7 inh: 64.9*; UBC13 inh: 10.9; SENP8 confirm: 40.8; SENP6 conf: 44.2; SENP7 conf: 81.2*; Casp3 SENP sel: 73.0*; Luc interf: 43.2
